Data set [1] deals with PDIA3. Kind of data set: Insulin reduction assay. The format is biochemical. The method, boiled down:
(§1)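 The assay measured reductase activity of recombinant PDI family isoforms through insulin reduction, followed as insulin aggregation (turbidity) kinetic traces. A dose range of test compound was applied. IC50 values were extrapolated from 10-dose inhibition curves.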

Data set [2] has as its system PDIA4. Kind of data set: Insulin reduction assay. The format is biochemical. Summed up:
as §1

Data set [3] concerns TXNDC5. The data set is described as follows: Insulin reduction assay. The format is biochemical. Summed up:
as §1

Data set [4] relates to PDIA6. The data set is described as follows: Insulin reduction assay. The format is biochemical. Summed up:
as §1

Data set [5] concerns MM cells. The data set is described as follows: PI sensitization of MM cell lines. The format is cell-based, human.
In data set [6] the test system is MM cells. The data set is described as follows: Single-agent anti-MM cell viability. The following applies: read-out: EC50, single-agent anti-MM activity; 24 h of exposure. The format is cell-based, human. Summed up: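 Myeloma cells were seeded at 3×10^4 cells/well and exposed to test compound alone. Viability was read by CellTiter-Glo luminescence (470 nm, 1-s integration), and EC50 was derived from dose–response curves.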

Data set [7] addresses PDIA1 (Homo sapiens, UniProt P07237). Kind of data set: Insulin reduction assay. The format is biochemical. Summed up:
as §1

Data set [8] is described as follows: Stability against oxidative metabolism by human liver microsomes. The format is in vitro ADME. Background: Microsomes from liver hold many membrane-bound enzymes, among them those of drug oxidation.
Data set [9] in a line: Stability in serum, simulated gastric and intestinal fluids. The format is in vitro ADME.
Data set [10] in a line: Pharmacokinetics in CD-1 mice. The format is in vivo, mouse. The method, boiled down: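 CD-1 mice received a single dose of test compound, either i.v. at 2 mg/kg or p.o. at 5 mg/kg. Plasma drug concentrations were followed over 24 h by an optimized LC-MS method. Oral bioavailability and terminal half-life were derived from these plasma profiles.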
Data set [11] has as its system Vk*MYC transgenic mice. The data set is described as follows: Vk*MYC transgenic mouse model of MM. The format is in vivo. The following applies: 2 mg/kg i.p. days 1, 3, 5 of each week for 2 weeks; three mice; P=0.0135.
Data set [12] relates to MM.1S cells. The format is in vivo.
The conditions of data set [13]: mouse, in vivo.
The subject of data set [14] is MM.1S BzR cells. Kind of data set: Btz re-sensitization of PI-resistant MM cells. Particulars: screening hit, low micromolar E61. The format is cell-based.
The subject of data set [15] is normal cells. Kind of data set: PI sensitization in normal cells. The format is cell-based. The following applies: PBMCs, WBCs, MRC-5, Wi-38, HFF, MEF; Btz and Crflz. Summed up:
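Normal human PBMCs, lymphocytes, lung (MRC-5, Wi-38) and foreskin (HFF) fibroblasts, and mouse MEF fibroblasts were seeded at 3×10^4 cells/well. Cells received 8-dose Btz or Crflz curves with or without 5 µM test compound. Viability was measured by CellTiter-Glo luminescence. Fold change = PI EC50 without / EC50 with test compound; >1 denotes sensitization, <1 protection.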

The subject of data set [16] is RPMI-8226 cells. The data set is described as follows: Effect on dexamethasone activity in dexamethasone resistant cells. The following applies: dexamethasone resistant RPMI-8226 cells. The format is cell-based.
Data set [17] has as its system MM.1S BzR cells. Kind of data set: Effect on lenalidomide or doxorubicin cytotoxicity. The format is cell-based.
Data set [18] relates to 20S proteasome. The data set is described as follows: Chymotrypsin-like activity of the 20S proteasome. The format is biochemical.
Data set [19] relates to MM.1S BzR cells. Kind of data set: NSG mouse xenotransplant model with MM.1S BzR cells. The format is in vivo. The method, boiled down:
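Mice implanted i.v. with PI-resistant MM.1S BzR cells; test compound at 50 mg/kg i.p. daily versus vehicle, from day 21 post-implant. Read-out: Kaplan–Meier survival. In a parallel cohort, mice were sacrificed on day 49 and % CD138+ cells in bone marrow biopsies was quantified (vehicle N=8, treated N=7), compared by t-test.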

The mark [20] stands for this setting: E64FC26 2 mg/kg i.p. 3 days/week, N=9.

Read-outs that look alike come from different tables or passages of the source. A value given as a limit tells only on which side of the number the result lay.

Sequence of PDIA1 (P07237 18-508): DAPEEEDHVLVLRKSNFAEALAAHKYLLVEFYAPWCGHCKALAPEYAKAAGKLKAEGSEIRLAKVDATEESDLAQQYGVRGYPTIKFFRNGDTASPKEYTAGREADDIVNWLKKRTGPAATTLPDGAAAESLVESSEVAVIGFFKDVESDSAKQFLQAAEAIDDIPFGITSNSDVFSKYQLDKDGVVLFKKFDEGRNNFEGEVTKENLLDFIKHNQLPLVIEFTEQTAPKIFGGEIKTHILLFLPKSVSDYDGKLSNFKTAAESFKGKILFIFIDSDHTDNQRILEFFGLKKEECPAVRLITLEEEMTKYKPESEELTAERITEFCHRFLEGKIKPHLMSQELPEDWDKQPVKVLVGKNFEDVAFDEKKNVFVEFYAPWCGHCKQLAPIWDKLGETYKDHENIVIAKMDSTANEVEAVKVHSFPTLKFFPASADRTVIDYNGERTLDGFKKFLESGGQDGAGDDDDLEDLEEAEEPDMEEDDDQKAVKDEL

PACMA 31 [reference compound]: the “inhibition of PDIA3 (qualitative)” value in data set [1] was “failed to inhibit”. Moreover, the “inhibition of PDIA4 (qualitative)” value in data set [2] is given as “inhibited”. Moreover, in data set [3], the “inhibition of TXNDC5 (qualitative)” value is “inhibited”. In addition, the “inhibition of PDIA6 (qualitative)” value in data set [4] was “inhibited”.
Broadly, the EC50 is the midpoint of the concentration-response curve. A word on the IC50: it is the point on the concentration scale where inhibition reaches its midpoint. As to `CCCCCCCC/C=C1\C=C(C(F)(F)F)c2cc(O)c(O)cc21` [E64FC26], the “potency relative to E61 in cellular models of PI sensitization” value in [5] is over 10 times. Further, the “concentrations highly synergistic with PIs” value in [5] (MM.1S BzR and U266 BzR cells, Btz) is given as at least 200 nM. Further, the “average increase in PI sensitivity” value in data set [5] (cells treated with empirically determined EC10–20 of the PDI inhibitor) was 6–7 fold. The concentration for a half-maximal effect (EC50) in [6] came to 0.59 µM. The “potency relative to E61 as inhibitor of PDI activity in vitro” value in data set [7] is reported as over 50 times. For the same compound, the IC50 in data set [7] (read-out: IC50 against PDIA1, insulin reduction assay) was 1.9 ± 0.1 µM. In data set [1], the “inhibition of PDIA3 (qualitative)” value is recorded as “inhibited”. For the same compound, the “inhibition of PDIA4 (qualitative)” value in data set [2] is “inhibited”. Further, the “inhibition of TXNDC5 (qualitative)” value in [3] was “inhibited”. In addition, in data set [4], the “inhibition of PDIA6 (qualitative)” value is listed as “inhibited”. Moreover, the “calculated intrinsic clearance in human liver microsomes” value in data set [8] was 6.22 ± 0.98 µL/min/mg. Also, the “stability in serum, simulated gastric and intestinal fluids, and human liver microsomes compared to E61” value in data set [9] is “increased stability”. The compound also yielded an oral bioavailabilty in [10] (p.o. 5 mg/kg, i.v. 2 mg/kg) of 34%. Further, in data set [10] (read-out: maximum concentration (Cmax), single oral dose of 5 mg/kg, plasma), the Cmax is about 400 nM. This compound yielded a terminal half-life in data set [10] (single oral dose of 5 mg/kg) of 9.5 h. The “average decrease in serum M-protein” value in [11] is 33 ± 7.9%. Further, in [12] (setting [20]), the “increase in median survival over vehicle” value is listed as 2 weeks and the “increase in median survival over vehicle (percent)” value came out at 40%. Also, in [12] (E64FC26 2 mg/kg i.p. 3 days/week, vehicle 0% (0/9)), the “mice alive on day 36” value was determined as 100%. Moreover, the “overt toxicity or body weight fluctuations” value in data set [12] (mouse, in vivo) is reported as “No overt toxicity or body weight fluctuations”. For the same compound, the “blood serum chemistry markers (toxicology)” value in data set [13] was “mild thrombocytopenia and neutropenia”.
On to `CCCCCCCCOC(=O)/C=C/c1ccc(O)c(O)c1` [E61, n-octyl caffeate], for which, in data set [14], the “enhancement of Btz cytotoxicity” value is given as over 6 fold. Besides, the “enhancement of the cytotoxic effects of PIs in normal cells” value in data set [15] is on record as “failed to enhance”. For the same compound, in data set [16], the “effect on dexamethasone activity” value is reported as “no effect”. Further, in data set [17], the “effect on lenalidomide or doxorubicin cytotoxicity” value is “did not affect”. The “inhibition of chymotrypsin-like activity of the 20S proteasome” value in [18] is recorded as “did not inhibit”. Further, in [6], the EC50 was found to be 18.3 µM. In addition, the “IC50 in vitro (PDI assay, qualitative)” value in data set [7] was “high micromolar”. Besides, in [19] (50 mg/kg i.p. daily, sacrificed on day 49, P=0.007), the “number of CD138+ MM cells in bone marrow” value is listed as “significant reduction”. Moreover, the “treated mice that never reached the survival endpoint” value in data set [19] (50 mg/kg/day i.p.) is listed as 4 of the 11. The same compound came in with a median survival in data set [19] (50 mg/kg/day i.p., continuous dosing, vehicle 51 days) of 62 days. In addition, the “prolongation of median survival” value in data set [19] (50 mg/kg/day i.p., continuous dosing, vs vehicle, N=11) came out at 11 days. For the same compound, the “tolerability (overt signs of distress, body weight)” value in data set [19] (continuous dosing for 40+ days, 50 mg/kg/day i.p.) is recorded as “well tolerated”. Further, in data set [8], the “calculated intrinsic clearance in human liver microsomes” value was 97.6 ± 6.0 µL/min/mg.
Consider `CC(C)C[C@H](NC(=O)[C@H](Cc1ccccc1)NC(=O)c1cnccn1)B(O)O` [Btz, bortezomib, reference compound], for which the “increase in median survival over vehicle” value in [12] (Btz 0.25 mg/kg i.p. 2 days/week, E64FC26 2 mg/kg i.p. 3 days/week, N=8) is 6 days.
As for `O=C(O)/C=C/c1ccc(O)c(O)c1` [caffeic acid, reference compound], the “enhancement of the sensitivity of MM cells to PIs (qualitative)” value in [5] is reported as “failed to enhance”. The “PDI reductase activity in vitro (qualitative)” value in [7] is on record as “no activity”.

Source of the values: PMC7194280 (Leukemia, 2018).
